Data as given in ChEMBL document CHEMBL3244319, “Angiotensin II analogues. 14. Roles of the imidazole nitrogens of position-6 histidine in pressor activity” (1979).
Starred links: 1 amine or outer side, 2 acyl side, 3 side chain; linkers in the order of their positions; H or OH if unused. Non-standard residues stand in square brackets, D forms with d. Residues, ends and D or L forms follow the SMILES beside them. X4 = O=C([C@H](Cc1cc[nH]n1)N[*:1])[*:2]; 2Thi = N[C@@H](Cc1cccs1)C(=O)O; Orn = NCCC[C@H](N)C(=O)O

Species on record: Rattus norvegicus
Test: Pressor activity in rat relative to angiotensin-2
Type: functional
How it was run: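 Male rats, anesthetized with pentobarbital, nephrectomized and treated with pentolinium; blood pressure rise recorded after dosing. Peptides dissolved in normal saline with 0.1% polyvinylpyrrolidone, held in siliconized glass containers. Activity expressed relative to [Asn1,Val5]angiotensin II set at 100.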

Compound	Activity [%]
CC[C@H](C)[C@H](NC(=O)[C@H](Cc1ccc(O)cc1)NC(=O)[C@@H](NC(=O)[C@H](CCCN=C(N)N)NC(=O)[C@@H](N)CC(=O)O)C(C)C)C(=O)N[C@@H](Cc1c[nH]cn1)C(=O)N1CCC[C@H]1C(=O)N[C@@H](Cc1ccccc1)C(=O)O	4
CC[C@H](C)[C@H](NC(=O)[C@H](Cc1ccc(O)cc1)NC(=O)[C@@H](NC(=O)[C@H](CCCN=C(N)N)NC(=O)[C@@H](N)CC(=O)O)C(C)C)C(=O)N[C@@H](Cc1cncn1C)C(=O)N1CCC[C@H]1C(=O)N[C@@H](Cc1ccccc1)C(=O)O	0.05
CC[C@H](C)[C@H](NC(=O)[C@H](Cc1ccc(O)cc1)NC(=O)[C@@H](NC(=O)[C@H](CCCN=C(N)N)NC(=O)[C@@H](N)CC(=O)O)C(C)C)C(=O)N[C@@H](Cc1cn(C)cn1)C(=O)N1CCC[C@H]1C(=O)N[C@@H](Cc1ccccc1)C(=O)O	5
CC[C@H](C)[C@H](NC(=O)[C@H](Cc1ccc(O)cc1)NC(=O)[C@@H](NC(=O)[C@H](CCCNC(=N)N)NC(=O)[C@@H](N)CC(=O)O)C(C)C)C(=O)N[C@@H](Cc1cccs1)C(=O)N1CCC[C@H]1C(=O)N[C@@H](Cc1ccccc1)C(=O)O (H-DRVYI[2Thi]PF-OH)	10
CC[C@H](C)[C@H](NC(=O)[C@H](Cc1ccc(O)cc1)NC(=O)[C@@H](NC(=O)[C@H](CCCNC(=N)N)NC(=O)[C@@H](N)CC(=O)O)C(C)C)C(=O)N[C@@H](CCCN)C(=O)N1CCC[C@H]1C(=O)N[C@@H](Cc1ccccc1)C(=O)O (H-DRVYI[Orn]PF-OH)	0.03
CC[C@H](C)[C@H](NC(=O)[C@H](Cc1ccc(O)cc1)NC(=O)[C@@H](NC(=O)[C@H](CCCNC(=N)N)NC(=O)[C@@H](N)CC(=O)O)C(C)C)C(=O)N[C@@H](Cc1cc[nH]n1)C(=O)N1CCC[C@H]1C(=O)N[C@@H](Cc1ccccc1)C(=O)O (H-DRVYI[X4]PF-OH)	57
H-DRVYIAPF-OH	0.8
H-DRVYIEPF-OH	0
H-DRVYIFPF-OH	3
H-DRVYIKPF-OH	0.1
H-DRVYILPF-OH	0.02
H-DRVYIMPF-OH	0.2
H-DRVYIRPF-OH	0.01
